Measurements published in ChEMBL document CHEMBL2417437, “A hit to lead discovery of novel N-methylated imidazolo-, pyrrolo-, and pyrazolo-pyrimidines as potent and selective mTOR inhibitors” (Bioorg Med Chem Lett, 2013).

Legend:
[1] = Efflux ratio of apparent permeability in MDCK cells; format: ADME, cell-based, Canis lupus familiaris; conditions: dog
[2] = Apparent permeability across basolateral to apical side in MDCK cells; format: ADME, cell-based, Canis lupus familiaris; conditions: dog
[3] = Oral bioavailability in mouse at 25 mg/kg; format: ADME, organism-based; conditions: in vivo
Method in brief: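 Mice were given a 25 mg/kg oral dose as a suspension in MCT. Bioavailability was reported as %F.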

[4] = Volume of distribution at steady state in iv dosed mouse; format: ADME, organism-based; conditions: in vivo, read-out: Vdss
[5] = Plasma clearance in iv dosed mouse; format: ADME, organism-based
PC-3 = experiment: Antiproliferative activity against PTEN deficient human PC3 cells assessed as cell viability after 3 days by CellTiter-Glo assay; format: functional, cell-based; conditions: PC-3, 72 h
Method in brief: (§1)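 Three-day cell viability assay in PTEN-null NCI-PC3 prostate carcinoma cells and in MCF7 neo/HER2 cells, read as antiproliferative activity.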

MCF7 = experiment: Antiproliferative activity against human MCF7 cells expressing neo/Her2 assessed as cell viability after 3 days by CellTiter-Glo assay; format: functional, cell-based; conditions: MCF7, 72 h; method in brief: as §1
[6] = target: T1, Serine/threonine-protein kinase mTOR (Homo sapiens, UniProt P42345); experiment: Inhibition of mTOR in PTEN deficient human PC3 cells assessed as inhibition of p70S6K phosphorylation; format: cell-based, PC-3
[7] = target: T1, Serine/threonine-protein kinase mTOR; experiment: Inhibition of mTOR in PTEN deficient human PC3 cells assessed as inhibition of Akt phosphorylation at Ser473; format: cell-based, PC-3
[8] = target: T2, Phosphatidylinositol 4,5-bisphosphate 3-kinase catalytic subunit delta isoform (Homo sapiens, UniProt O00329); experiment: Displacement of TAMRA-PIP3 from PI3Kdelta GRP-1 pleckstrin homology domain (unknown origin) assessed as formation of 3,4,5-inositoltriphosphate after 30 mins by fluorescence polarization assay
T2 sequence (O00329 whole entry): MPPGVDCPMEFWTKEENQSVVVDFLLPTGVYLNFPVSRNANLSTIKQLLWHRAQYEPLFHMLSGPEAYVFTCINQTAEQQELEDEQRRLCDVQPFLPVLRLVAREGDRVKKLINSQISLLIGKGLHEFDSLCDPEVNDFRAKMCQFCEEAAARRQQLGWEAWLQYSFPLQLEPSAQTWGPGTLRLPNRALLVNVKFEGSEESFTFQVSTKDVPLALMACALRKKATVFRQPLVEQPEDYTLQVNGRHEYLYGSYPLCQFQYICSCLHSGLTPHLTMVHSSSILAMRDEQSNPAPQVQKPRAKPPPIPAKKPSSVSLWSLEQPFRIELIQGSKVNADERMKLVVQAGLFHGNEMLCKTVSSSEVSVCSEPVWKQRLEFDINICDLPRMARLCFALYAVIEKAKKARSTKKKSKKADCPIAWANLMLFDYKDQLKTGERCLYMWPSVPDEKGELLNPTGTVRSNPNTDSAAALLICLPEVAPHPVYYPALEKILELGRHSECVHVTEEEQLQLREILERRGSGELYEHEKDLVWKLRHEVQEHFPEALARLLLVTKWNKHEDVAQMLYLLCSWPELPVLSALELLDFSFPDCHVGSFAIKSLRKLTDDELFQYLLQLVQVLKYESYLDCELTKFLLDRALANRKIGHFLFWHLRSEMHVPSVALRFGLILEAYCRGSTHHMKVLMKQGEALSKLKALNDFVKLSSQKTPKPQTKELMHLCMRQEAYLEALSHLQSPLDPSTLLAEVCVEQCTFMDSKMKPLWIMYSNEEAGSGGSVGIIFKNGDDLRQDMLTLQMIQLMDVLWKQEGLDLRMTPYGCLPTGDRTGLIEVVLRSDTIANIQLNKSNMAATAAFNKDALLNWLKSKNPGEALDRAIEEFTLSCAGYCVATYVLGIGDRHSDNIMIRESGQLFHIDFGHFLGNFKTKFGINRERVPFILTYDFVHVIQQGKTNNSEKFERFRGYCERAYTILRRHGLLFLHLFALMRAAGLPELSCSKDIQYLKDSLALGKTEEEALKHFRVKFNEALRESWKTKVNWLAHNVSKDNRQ

[9] = target: Phosphatidylinositol 4,5-bisphosphate 3-kinase catalytic subunit alpha isoform (Homo sapiens, UniProt P42336); experiment: Displacement of TAMRA-PIP3 from PI3Kalpha GRP-1 pleckstrin homology domain (unknown origin) assessed as formation of 3,4,5-inositoltriphosphate after 30 mins by fluorescence polarization assay
Chain of Phosphatidylinositol 4,5-bisphosphate 3-kinase catalytic subunit alpha isoform (P42336 whole entry, the tested form may be a part, canonical isoform): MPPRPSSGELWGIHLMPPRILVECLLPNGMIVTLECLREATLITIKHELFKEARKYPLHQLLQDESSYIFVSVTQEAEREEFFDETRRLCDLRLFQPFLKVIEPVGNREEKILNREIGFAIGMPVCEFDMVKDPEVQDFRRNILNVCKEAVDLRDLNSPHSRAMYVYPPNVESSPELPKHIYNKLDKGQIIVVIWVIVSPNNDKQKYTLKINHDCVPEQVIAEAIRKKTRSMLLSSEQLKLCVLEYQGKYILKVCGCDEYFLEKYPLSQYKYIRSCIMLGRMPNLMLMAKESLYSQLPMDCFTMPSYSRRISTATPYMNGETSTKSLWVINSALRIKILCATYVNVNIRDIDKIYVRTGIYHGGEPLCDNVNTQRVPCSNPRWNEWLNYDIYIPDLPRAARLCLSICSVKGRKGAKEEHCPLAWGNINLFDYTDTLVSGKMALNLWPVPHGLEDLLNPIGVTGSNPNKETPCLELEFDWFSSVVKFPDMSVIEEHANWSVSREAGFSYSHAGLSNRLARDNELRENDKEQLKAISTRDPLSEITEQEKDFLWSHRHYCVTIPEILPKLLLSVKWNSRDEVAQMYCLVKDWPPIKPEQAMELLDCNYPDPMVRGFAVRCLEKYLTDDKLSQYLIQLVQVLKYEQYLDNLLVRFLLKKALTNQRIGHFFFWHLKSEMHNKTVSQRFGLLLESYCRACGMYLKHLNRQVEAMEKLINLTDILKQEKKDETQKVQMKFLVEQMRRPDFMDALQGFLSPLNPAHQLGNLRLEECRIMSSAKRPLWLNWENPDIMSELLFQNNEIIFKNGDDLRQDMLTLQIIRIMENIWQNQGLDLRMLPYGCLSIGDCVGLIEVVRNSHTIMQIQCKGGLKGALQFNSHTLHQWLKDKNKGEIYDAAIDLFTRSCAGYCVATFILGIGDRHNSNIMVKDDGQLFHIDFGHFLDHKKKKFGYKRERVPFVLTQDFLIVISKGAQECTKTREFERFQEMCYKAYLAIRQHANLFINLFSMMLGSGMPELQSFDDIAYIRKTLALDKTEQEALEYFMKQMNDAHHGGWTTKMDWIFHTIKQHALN

[10] = target: T1, Serine/threonine-protein kinase mTOR; experiment: Inhibition of human recombinant mTOR (1360-2549) expressed in insect cells assessed as phosphorylation of recombinant (GFP)-4-EBP1 after 30 mins by LanthaScreen FRET assay
Homo sapiens [11] = organism: Homo sapiens; experiment: Selectivity ratio of IC50 for PI3Kalpha (unknown origin) to Ki for human recombinant mTOR (1360-2549)
Method in brief: (§2)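 Ratio of two biochemical values. The PI3K IC50 (PI3Kα or PI3Kδ) comes from a fluorescence polarization kinase assay. The mTOR Ki comes from a LanthaScreen FRET assay on the recombinant mTOR kinase domain. Each value is from at least two separate determinations, with typical variation under 30%.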

Homo sapiens [12] = organism: Homo sapiens; experiment: Selectivity ratio of IC50 for PI3Kdelta (unknown origin) to Ki for human recombinant mTOR (1360-2549); method in brief: as §2
[13] = target: T1, Serine/threonine-protein kinase mTOR; experiment: Inhibition of mTOR (unknown origin)

Row | Structure (SMILES) | EC50 (PC-3) | EC50 (MCF7) | IC50 [6] | IC50 [7] | Ki [8] | Ki [9] | Ki [10] | other results
1 | CCNC(=O)Nc1ccc(-c2nc(N3CCOC[C@H]3C)c3c(ncn3C)n2)cc1 |  |  |  |  |  |  |  | IC50 [8]: 4 µM; IC50 [9]: 5.8 µM
2 | CCNC(=O)Nc1ccc(-c2nc(N3CCOC[C@@H]3C)c3ncn(C)c3n2)cc1 |  |  |  |  | 0.89 µM | 0.37 µM | 0.012 µM | 
3 | CCNC(=O)Nc1ccc(-c2nc(N3CCOC[C@@H]3CC)c3c(ccn3C)n2)cc1 | 0.28 µM | 0.42 µM | 0.04 µM | 0.011 µM | > 10 µM | > 10 µM | 0.006 µM | 
4 | CCNC(=O)Nc1ccc(-c2nc(N3CCCOCC3)c3c(ncn3C)n2)cc1 |  |  | 8.9 µM | 7.2 µM |  |  |  | Ratio (Homo sapiens [11]): 53; Ratio (Homo sapiens [12]): 61; IC50 [8]: 7.3 µM; IC50 [9]: 6.4 µM
5 | CCNC(=O)Nc1ccc(-c2nc(N3CCOC[C@@H]3C)c3nc(C(C)(C)O)n(CCO)c3n2)cc1 |  |  |  |  | 0.16 µM | 0.19 µM | 0.0095 µM | Ki [13]: 0.009 µM
6 | CCNC(=O)Nc1ccc(-c2nc(N3CCOC[C@@H]3C)c3ncn(CC)c3n2)cc1 |  |  |  |  | 0.63 µM | 0.38 µM | 0.008 µM | 
7 | CCNC(=O)Nc1ccc(-c2nc(N3CCOC[C@@H]3C)c3nc(C(C)(C)O)n(C)c3n2)cc1 |  |  |  |  | 0.49 µM | 0.39 µM | 0.007 µM | 
8 | CCNC(=O)Nc1ccc(-c2nc(N3CCOC[C@@H]3CC)c3c(n2)c(C)nn3C)cc1 | 0.086 µM | 0.16 µM | 0.008 µM | 0.004 µM | > 10 µM | 5.8 µM |  | 
9 | CCNC(=O)Nc1ccc(-c2nc(N3CCOC[C@@H]3C)c3c(n2)nc(C(C)(C)O)n3C)cc1 |  |  |  |  | 7.3 µM | 7 µM |  | 
10 | CC(C)(O)c1nc2c(N3CCOCC3)nc(-c3cnc(N)nc3)nc2n1CCO |  |  |  |  | 0.004 µM | 0.002 µM |  | Ki [13]: 0.072 µM
11 | CCNC(=O)Nc1ccc(-c2nc(N3CCOC[C@@H]3C)c3c(ncn3CC)n2)cc1 |  |  |  |  | > 10 µM | > 10 µM |  | 
12 | CCNC(=O)Nc1ccc(-c2nc(N3CCOCC3)c3c(ncn3C)n2)cc1 |  |  |  |  |  |  | 0.15 µM | 

Further lines, with some results ahead:

Row | EC50 (PC-3) | EC50 (MCF7) | IC50 [6] | IC50 [7] | Ki [8] | Ki [9] | Ki [10] | Structure (SMILES) | other results
13 | 0.42 µM | 0.76 µM | 0.047 µM | 0.008 µM | > 10 µM | > 10 µM | 0.008 µM | CCNC(=O)Nc1ccc(-c2nc(N3CCOC[C@@H]3C)c3c(cnn3C)n2)cc1 | efflux ratio [1]: 0.55; Papp B→A [2]: 8.6 ×10⁻⁶ cm/s; bioavailability [3]: 4.4%; Vd [4]: 0.36 L/kg; clearance [5]: 13 mL/min/kg
14 | 0.29 µM | 1.3 µM |  |  | > 10 µM | > 10 µM |  | CCNC(=O)Nc1ccc(-c2nc(N3CCOC[C@@H]3C)c3c(ncn3C)n2)cc1 | 
15 | 0.737 µM | 0.518 µM | 0.153 µM | 0.069 µM |  |  |  | CCNC(=O)Nc1ccc(-c2nc(N3CCOC[C@@H]3CC)c3c(ncn3C)n2)cc1 | Ratio (Homo sapiens [11]): > 2600; Ratio (Homo sapiens [12]): > 2600; IC50 [8]: > 10 µM; IC50 [9]: > 10 µM
16 | 0.13 µM | 0.26 µM | 0.015 µM | 0.008 µM | > 10 µM | 3.4 µM | 0.001 µM | CCNC(=O)Nc1ccc(-c2nc(N3CCOC[C@@H]3CC)c3c(cnn3C)n2)cc1 | 
17 | 1.9 µM | 9 µM | 0.11 µM | 0.077 µM | > 10 µM | > 10 µM | 0.019 µM | CCNC(=O)Nc1ccc(-c2nc(N3CCOC[C@@H]3C)c3c(ccn3C)n2)cc1 | 
18 | 2.9 µM | 1.7 µM | 0.27 µM | 0.34 µM | 5.15 µM | 5.14 µM | 0.028 µM | CCNC(=O)Nc1ccc(-c2nc(N3C[C@@H]4C[C@H]3CO4)c3c(cnn3C)n2)cc1 | 
